Results reported in ChEMBL document CHEMBL4622840, “Microbial transformation of glycyrrhetinic acid derivatives by Bacillus subtilis ATCC 6633 and Bacillus megaterium CGMCC 1.1741” (Bioorg Med Chem, 2020).

Key:
RAW264.7 = assay: Antiinflammatory activity in mouse RAW264.7 cells assessed as inhibition of NO production preincubated for 1 hr followed by LPS stimulation measured after 24 hrs by Griess reagent based assay; assay type: functional, cell-based
Outline: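 RAW 264.7 macrophages kept at 37 °C under 5% CO2. Cells were exposed to compound for 1 h, then stimulated with LPS at 1.0 μg/mL. After 24 h, nitrite/NO in the medium was read with Griess reagent.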

[1] = Cytotoxicity against mouse RAW264.7 cells assessed as cell viability; assay type: cell-based; design: concentration or dose not given beside the values; details: read-out: Activity
[2] = Mus musculus, RAW264.7, read-out: IC50

| IC50 (RAW264.7; raw264.7) | IC50 (RAW264.7; [2]) | SMILES | viability [1] |
| --- | --- | --- | --- |
| Not Active | – | CC1(C)CC[C@]2(C(=O)O)CC[C@]3(C)C(=CC(=O)[C@@H]4[C@@]5(C)CC[C@H](O)C(C)(C)[C@@H]5CC[C@]43C)[C@@H]2C1 | 111% |
| – | 38.3 µM | CC1(C)C(=O)CC[C@]2(C)[C@H]3CC=C4[C@@H]5C[C@@](C)(CO)CC[C@]5(C)CC[C@@]4(C)[C@]3(C)CC[C@@H]12 | 110% |
| Not Active | – | CC1(C)[C@@H](O[C@@H]2O[C@H](CO)[C@@H](O)[C@H](O)[C@H]2O)CC[C@]2(C)[C@H]3C(=O)C=C4[C@@H]5C[C@@](C)(CO)CC[C@]5(C)CC[C@@]4(C)[C@]3(C)CC[C@@H]12 | 1.22% |
| – | 47.2 µM | CC1(C)[C@@H](O)CC[C@]2(C)[C@H]3C(=O)C=C4[C@@H]5C[C@@](C)(C=O)CC[C@]5(C)CC[C@@]4(C)[C@]3(C)CC[C@@H]12 | 89.6% |
| Not Active | – | CC1(C)[C@@H](O)CC[C@]2(C)[C@H]3CC=C4[C@@H]5C[C@@](C)(C(=O)O)CC[C@]5(C)CC[C@@]4(CO)[C@]3(C)[C@@H](O)C[C@@H]12 | 114% |
| Not Active | – | CC1(C)[C@@H](O)CC[C@]2(C)[C@H]3CC=C4[C@@H]5C[C@@](C)(CO)CC[C@]5(C)C[C@H](O)[C@@]4(C)[C@]3(C)[C@@H](O)C[C@@H]12 | 120% |
| Not Active | – | CC1(C)[C@@H](O)CC[C@]2(C)[C@H]3C(=O)C=C4[C@@H]5C[C@@](C)(C(=O)O)CC[C@]5(C)CC[C@@]4(C)[C@]3(C)CC[C@@H]12 [ENOXOLONE] | 4.04% |

Second part, the compound before the results:

| SMILES | IC50 (RAW264.7; raw264.7) | IC50 (RAW264.7; [2]) | viability [1] |
| --- | --- | --- | --- |
| CC1(C)[C@@H](O)CC[C@]2(C)[C@H]3C(=O)C=C4[C@@H]5C[C@@](C)(CO)CC[C@]5(C)CC[C@@]4(C)[C@]3(C)CC[C@@H]12 | – | 50.3 µM | 56.6% |
| CC1(C)[C@@H](O)CC[C@]2(C)[C@H]3CC=C4[C@@H]5C[C@@](C)(CO)CC[C@]5(C)CC[C@@]4(C)[C@]3(C)CC[C@@H]12 | – | 48.2 µM | 102% |
| CC1(C)CC[C@]2(C(=O)O[C@@H]3O[C@H](CO)[C@@H](O)[C@H](O)[C@H]3O)CC[C@]3(C)C(=CC(=O)[C@@H]4[C@@]5(C)CC[C@H](O)C(C)(C)[C@@H]5CC[C@]43C)[C@@H]2C1 | – | 11.1 µM | 82.7% |
| CC1(C)[C@@H](O)CC[C@]2(C)[C@H]3CC=C4[C@@H]5C[C@@](C)(CO)CC[C@]5(C)C[C@H](O)[C@@]4(CO)[C@]3(C)[C@@H](O)C[C@@H]12 | – | 0.07 µM | 107% |
| CC1(C)[C@@H](O[C@@H]2O[C@H](CO)[C@@H](O)[C@H](O)[C@H]2O)CC[C@]2(C)[C@H]3C(=O)C=C4[C@@H]5C[C@@](C)(C=O)CC[C@]5(C)CC[C@@]4(C)[C@]3(C)CC[C@@H]12 | Not Active | – | 7.33% |
| CC1(C)[C@@H](O[C@@H]2O[C@H](CO)[C@@H](O)[C@H](O)[C@H]2O)CC[C@]2(C)[C@H]3C(=O)C=C4[C@@H]5C[C@@](C)(C(=O)O[C@@H]6O[C@H](CO)[C@@H](O)[C@H](O)[C@H]6O)CC[C@]5(C)CC[C@@]4(C)[C@]3(C)CC[C@@H]12 | Not Active | – | 121% |
| CC1(C)[C@@H](O)CC[C@]2(C)[C@H]3[C@H](O)C=C4[C@@H]5C[C@@](C)(CO)CC[C@]5(C)C[C@H](O)[C@@]4(C)[C@]3(C)[C@@H](O)C[C@@H]12 | Not Active | – | 112% |
| CC1(C)[C@@H](O)CC[C@]2(C)C3[C@H](O)C=C4[C@@H]5C[C@@](C)(CO)CC[C@]5(C)CC[C@@]4(C=O)[C@]3(C)[C@@H](O)C[C@@H]12 (stereo not given in full) | Not Active | – | 130% |
| CC1(C)[C@@H](O)CC[C@]2(C)[C@H]3C(=O)C=C4[C@@H]5C[C@@](C)(C(=O)O[C@@H]6O[C@H](CO)[C@@H](O)[C@H](O)[C@H]6O)CC[C@]5(C)CC[C@@]4(C)[C@]3(C)CC[C@@H]12 | Not Active | – | 94.8% |
| CC1(C)[C@@H](O)CC[C@]2(C)C3=CC=C4[C@@H]5C[C@@](C)(CO)CC[C@]5(C)C[C@H](O)[C@@]4(CO)[C@]3(C)[C@@H](O)C[C@@H]12 | – | 68.9 µM | 130% |
| CC1(C)[C@@H](O)CC[C@]2(C)[C@H]3CC=C4[C@@H]5[C@H](O)[C@@](C)(CO)CC[C@]5(C)C[C@H](O)[C@@]4(C)[C@]3(C)[C@@H](O)C[C@@H]12 | – | 0.64 µM | 125% |
| CC1(C)[C@@H](O)CC[C@]2(C)[C@H]3CC=C4[C@@H]5C[C@@](C)(C(=O)O)CC[C@]5(C)CC[C@@]4(C)[C@]3(C)CC[C@@H]12 | – | 25.6 µM | 83.4% |
| O=c1c(O)c(-c2ccc(O)c(O)c2)oc2cc(O)cc(O)c12 [QUERCETIN] | – | 4.53 µM | 106% |
